Measurements as given in ChEMBL document CHEMBL4342468, “Evolution of a 4-Benzyloxy-benzylamino Chemotype to Provide Efficacious, Potent, and Isoform Selective PPARα Agonists as Leads for Retinal Disorders” (J Med Chem, 2020).

Assays:
[1] = Half life in human pooled liver microsomes preincubated for 5 mins prior to addition of NADPH-regenerating system and measured up to 60 mins by HPLC-MS/MS analysis; assay type: ADME, Microsome; details: 1 h
Rattus norvegicus = assay: Protection against STZ-induced diabetic retinopathy Brown Norway rat model assessed as reduction in vascular leakage by measuring retinal vascular permeability at 25 mg/kg, ip administered daily for 4 weeks starting at 2 weeks post STZ challenge measured per mg of total retinal protein by Evan blue dye based assay (reference value: 0.090 +/- 0.015 microg); assay type: functional
Outline: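 Male Brown Norway rats aged 8 weeks (legend: 7–8 weeks) made diabetic with STZ 55 mg/kg i.p.; blood glucose >350 mg/dl at day 3. Starting 2 weeks after STZ, daily i.p. compound or same-volume vehicle for 4 weeks. Under ketamine/xylazine, Evans blue 30 mg/ml at 1 µl/g given i.v. via femoral vein and circulated 2 h. Perfusion with 1% paraformaldehyde in citrate buffer, pH 4.2, at 37°C. Retina extracted in formamide 18 h at 70°C, ultracentrifuged, A620 read. Dye amount from a standard curve, normalized to total protein. Groups compared by Student's t-test, mean ± SD.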

[2] = biological target: Voltage-gated inwardly rectifying potassium channel KCNH2 (Homo sapiens, UniProt Q12809); assay: Inhibition of human ERG stably expressed in CHOK1 cells assessed as tail current amplitude at 0.1 to 10 uM incubated for 5 mins measured after deploarization to +20 mV for 2s followed by 1s pulse to -40 mV with holding potential of -80 mV by Qpatch clamp assay; assay type: cell-based
Chain of Voltage-gated inwardly rectifying potassium channel KCNH2 (Q12809 whole entry): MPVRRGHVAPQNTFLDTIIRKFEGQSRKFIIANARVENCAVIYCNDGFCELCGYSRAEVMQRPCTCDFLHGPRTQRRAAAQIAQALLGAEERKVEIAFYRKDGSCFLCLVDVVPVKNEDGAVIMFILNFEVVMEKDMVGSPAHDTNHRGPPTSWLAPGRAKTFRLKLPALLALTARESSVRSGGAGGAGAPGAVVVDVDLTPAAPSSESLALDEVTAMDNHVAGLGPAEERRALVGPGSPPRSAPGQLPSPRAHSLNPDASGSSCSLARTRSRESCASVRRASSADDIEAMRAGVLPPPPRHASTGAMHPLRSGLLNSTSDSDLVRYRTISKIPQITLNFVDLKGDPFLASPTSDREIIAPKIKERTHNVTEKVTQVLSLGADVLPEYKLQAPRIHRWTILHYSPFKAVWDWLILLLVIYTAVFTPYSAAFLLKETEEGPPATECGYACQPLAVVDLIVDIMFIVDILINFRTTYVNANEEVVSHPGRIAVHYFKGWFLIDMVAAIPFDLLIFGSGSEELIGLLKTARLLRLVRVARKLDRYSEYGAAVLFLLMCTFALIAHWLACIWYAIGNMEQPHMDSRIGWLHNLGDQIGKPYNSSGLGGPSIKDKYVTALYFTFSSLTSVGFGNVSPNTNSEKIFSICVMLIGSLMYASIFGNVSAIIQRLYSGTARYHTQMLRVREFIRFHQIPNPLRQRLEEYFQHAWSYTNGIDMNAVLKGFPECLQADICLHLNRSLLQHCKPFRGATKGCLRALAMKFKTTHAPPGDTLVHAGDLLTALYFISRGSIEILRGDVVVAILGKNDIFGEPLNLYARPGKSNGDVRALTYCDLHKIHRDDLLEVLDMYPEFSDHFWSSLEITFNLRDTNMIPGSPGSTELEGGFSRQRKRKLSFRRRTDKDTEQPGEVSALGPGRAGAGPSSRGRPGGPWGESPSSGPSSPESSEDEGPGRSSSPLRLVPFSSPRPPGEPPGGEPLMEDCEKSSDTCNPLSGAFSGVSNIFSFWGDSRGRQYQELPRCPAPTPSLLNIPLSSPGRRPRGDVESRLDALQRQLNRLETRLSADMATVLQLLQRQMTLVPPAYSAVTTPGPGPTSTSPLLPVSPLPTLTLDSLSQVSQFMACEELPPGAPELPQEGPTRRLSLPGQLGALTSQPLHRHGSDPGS
Outline: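 Whole-cell automated patch clamp at room temperature. CHO-K1 cells were detached with trypsin and held in serum-free medium. Intracellular solution was KCl/EGTA/MgATP/HEPES at pH 7.2; extracellular solution was NaCl/KCl/CaCl2/glucose/HEPES at pH 7.4, applied first for 5 min. Compound given at 0.1, 1 and 10 μM in rising order, 5 min each, on the same cell. Percent inhibition taken from tail current before and after compound. E-4031 reference. Run in duplicate.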

[3] = biological target: T1, Peroxisome proliferator-activated receptor alpha (Homo sapiens, UniProt Q07869); assay: Binding affinity to PPARalpha in human MIO-M1 cells assessed as increase in thermal stability preincubated for 3 hrs followed by exposure to 45.5 degree C for 10 mins by CETSA; assay type: cell-based
T1 sequence (Q07869 whole entry): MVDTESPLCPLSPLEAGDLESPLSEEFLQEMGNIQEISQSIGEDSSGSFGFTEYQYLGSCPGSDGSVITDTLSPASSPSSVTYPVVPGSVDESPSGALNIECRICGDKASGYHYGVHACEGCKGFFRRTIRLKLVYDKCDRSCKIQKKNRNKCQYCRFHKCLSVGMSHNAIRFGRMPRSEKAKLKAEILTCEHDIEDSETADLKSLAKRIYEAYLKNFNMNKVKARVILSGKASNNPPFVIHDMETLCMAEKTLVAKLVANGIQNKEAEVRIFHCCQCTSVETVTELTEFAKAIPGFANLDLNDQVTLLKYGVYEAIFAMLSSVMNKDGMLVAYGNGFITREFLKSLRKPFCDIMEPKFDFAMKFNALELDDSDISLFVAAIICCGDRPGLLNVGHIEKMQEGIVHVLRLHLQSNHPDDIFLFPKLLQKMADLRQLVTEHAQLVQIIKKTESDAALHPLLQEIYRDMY
Outline: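 Human retinal Müller glial MIO-M1 cells grown in DMEM with 10% FBS. They were then heated at Tagg(75) for 10 min. Lysis used cold PBS with 0.1% Triton X-100 and protease inhibitors, and unstable protein was removed by centrifugation. Soluble PPARα was quantified by anti-PPARα immunoblot, normalized to loading control, and EC50 fitted. Single experiment, duplicate.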

[4] = biological target: T2, Peroxisome proliferator-activated receptor alpha (Homo sapiens) (UniProt Q07869); assay: Binding affinity to His tagged PPARalpha LBD (unknown origin) expressed in Escherichia coli Rosetta (DE3) assessed as change in entropy at 25 degree C by isothermal titration calorimetry
T2 sequence (whole entry): T1 sequence (Q07869 whole entry)

661W = assay: Cytotoxicity against mouse 661W cells assessed as cell death at 200 uM incubated for overnight by colorimetric enzyme coupled LDH assay; assay type: cell-based
[5] = biological target: T3, Peroxisome proliferator-activated receptor gamma (Homo sapiens, UniProt P37231); assay: Agonist activity at human PPARgamma expressed in nonhuman mammalian cells assessed as increase in receptor transcriptional activity incubated for 22 to 24 hrs by luciferase reporter gene assay; assay type: cell-based
T3 sequence (P37231 whole entry): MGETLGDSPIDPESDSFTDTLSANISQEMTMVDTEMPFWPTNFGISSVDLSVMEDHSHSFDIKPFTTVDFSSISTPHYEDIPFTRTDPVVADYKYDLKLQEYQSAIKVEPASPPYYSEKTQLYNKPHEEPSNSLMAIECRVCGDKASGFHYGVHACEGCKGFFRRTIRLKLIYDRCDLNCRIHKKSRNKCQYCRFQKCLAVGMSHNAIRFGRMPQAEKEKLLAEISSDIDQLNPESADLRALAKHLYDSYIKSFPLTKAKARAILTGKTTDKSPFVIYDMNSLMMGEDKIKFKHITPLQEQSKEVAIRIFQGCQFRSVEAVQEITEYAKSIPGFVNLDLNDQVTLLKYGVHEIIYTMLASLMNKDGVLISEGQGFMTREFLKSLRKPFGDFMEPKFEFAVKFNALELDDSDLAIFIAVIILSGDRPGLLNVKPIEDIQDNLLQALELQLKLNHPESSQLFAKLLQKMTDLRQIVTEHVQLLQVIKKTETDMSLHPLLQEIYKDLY
Outline: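 Reporter cells (nonhuman mammalian, engineered PPAR receptor with luciferase linked to response promoter) pre-incubated 4–6 h at 37 °C, 5% CO2 in medium with 10% charcoal-stripped FBS. Medium replaced with compound-containing screening medium, 22–24 h at 37 °C, then luciferase detection reagent, luminescence read. Multi-point dose-response for EC50; mean ± SEM of at least two separate experiments in triplicate.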

[6] = biological target: T4, Peroxisome proliferator-activated receptor delta (Homo sapiens, UniProt Q03181); assay: Agonist activity at human PPARdelta expressed in nonhuman mammalian cells assessed as increase in receptor transcriptional activity incubated for 22 to 24 hrs by luciferase reporter gene assay; assay type: cell-based
T4 sequence (Q03181 whole entry): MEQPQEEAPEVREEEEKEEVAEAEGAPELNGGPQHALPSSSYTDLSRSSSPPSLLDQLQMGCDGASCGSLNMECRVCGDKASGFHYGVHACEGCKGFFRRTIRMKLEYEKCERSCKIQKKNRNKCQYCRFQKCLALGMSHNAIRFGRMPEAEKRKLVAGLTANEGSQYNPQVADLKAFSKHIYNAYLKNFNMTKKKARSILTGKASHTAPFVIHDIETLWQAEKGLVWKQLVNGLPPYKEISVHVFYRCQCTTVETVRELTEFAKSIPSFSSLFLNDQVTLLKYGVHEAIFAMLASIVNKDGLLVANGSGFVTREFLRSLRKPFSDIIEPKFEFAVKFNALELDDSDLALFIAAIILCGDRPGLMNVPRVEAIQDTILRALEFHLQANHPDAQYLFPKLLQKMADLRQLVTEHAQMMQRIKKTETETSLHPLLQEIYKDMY

[7] = Half life in Sprague Dawley rat pooled liver microsomes preincubated for 5 mins prior to addition of NADPH-regenerating system and measured up to 60 mins by HPLC-MS/MS analysis; assay type: ADME, Microsome; details: 1 h
[8] = biological target: T1, Peroxisome proliferator-activated receptor alpha
[9] = Toxicity in STZ-induced diabetic retinopathy Brown Norway rat model assessed as liver weight at 25 mg/kg, ip administered daily for 4 weeks starting at 2 weeks post STZ challenge relative to body weight (reference value: 4.36 +/- 0.37%); assay type: organism-based; details: in vivo
hERG (KCNH2) = hERG (KCNH2) (Homo sapiens, UniProt Q12809); assay: Inhibition of human ERG stably expressed in CHOK1 cells assessed as tail current amplitude at 10 uM incubated for 5 mins measured after deploarization to +20 mV for 2s followed by 1s pulse to -40 mV with holding potential of -80 mV by Qpatch clamp assay relative to control; assay type: cell-based; details: CHO-K1 cells stably expressing human ERG
Chain of hERG (KCNH2) (Q12809 whole entry): as the sequence (Q12809 whole entry) above
Outline: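 Whole-cell automated patch clamp at room temperature on CHO-K1 cells stably carrying human hERG cDNA. Holding potential -80 mV; tail current evoked by 2 s step to +20 mV then 1 s to -40 mV.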

[10] = Toxicity in STZ-induced diabetic retinopathy Brown Norway rat model at 25 mg/kg, ip administered for 1 month starting at 2 weeks post STZ challenge; assay type: organism-based; details: in vivo, 336 h
[11] = Stability in Sprague Dawley rat pooled liver microsomes preincubated for 5 mins prior to addition of NADPH-regenerating system and measured up to 60 mins by HPLC-MS/MS analysis; assay type: ADME, Microsome; details: 1 h
Outline: (§1)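 Compound pre-incubated 5 min at 37 °C with pooled liver microsomes in phosphate buffer, pH 7.4. NADPH-generating system then added; samples taken at 0, 15, 30, 45 and 60 min and quenched in acetonitrile/methanol. […] References: propranolol, imipramine, verapamil, terfenadine. Run in duplicate.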

[12] = Stability in human pooled liver microsomes preincubated for 5 mins prior to addition of NADPH-regenerating system and measured up to 60 mins by HPLC-MS/MS analysis; assay type: ADME, Microsome; details: 1 h; outline: as §1

Structure (SMILES)	t1/2 [1] [h]	Activity (Rattus norvegicus) [µg]	inhibition (INH) [2]	EC50 [3] [nM]	-TdeltaS [4] [kcal/mol]	Activity (661W)	EC50 [5] [nM]	EC50 [6] [nM]	t1/2 [7] [h]	EC50 [8] [nM]	Activity [9] [%]	inhibition at 5 min, 10 µM (hERG (KCNH2)) [%]	Activity [10]	Stability [11]	Stability [12]
COc1ccc(COc2ccc(CNc3cccc(C(=O)O)c3)cc2)cc1	> 1	0.062	Not Active	300	5.71	Non-Toxic	> 100000	> 100000	> 1	4430	4.68	10	Non-Toxic		
Cc1cc(CNc2cccc(C(=O)O)c2)ccc1OCc1ccc(F)cc1				93	-1.65					37		10		Stable	Stable
